This passage reports inhibition, IC50 and Ratio IC50 results from ChEMBL document CHEMBL4257453, “Identification of karanjin isolated from the Indian beech tree as a potent CYP1 enzyme inhibitor with cellular efficacy via screening of a natural product repository” (Medchemcomm, 2018).

By inhibition is commonly meant the drop in the measured response relative to a control, in per cent. Usually IC50 stands for the concentration that inhibits the measured activity by half.

In one data set the target is CYP3A4 (Homo sapiens, UniProt P08684). Briefly: Inhibition of recombinant human CYP3A4 expressed in baker's yeast-derived microsomes (Sacchrosomes) at 10 uM using dibenzylfluorescein substrate by EROD assay relative to control. The class given is ADME. As to conditions: probe dibenzylfluorescein. The essentials: (§1)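 Yeast microsomes carrying recombinant CYP (Sacchrosomes). […] Substrates per isoform are 7-ethoxyresorufin, 3-cyano-7-ethoxycoumarin, EOMCC or dibenzylfluorescein, read as endpoint fluorescence. Background from compound-only wells without enzyme is subtracted. Independent triplicate runs; α-naphthoflavone positive control.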

The target in data set [1] is T1, CYP1A1 (Homo sapiens, UniProt P04798).
T1 sequence (P04798 whole entry): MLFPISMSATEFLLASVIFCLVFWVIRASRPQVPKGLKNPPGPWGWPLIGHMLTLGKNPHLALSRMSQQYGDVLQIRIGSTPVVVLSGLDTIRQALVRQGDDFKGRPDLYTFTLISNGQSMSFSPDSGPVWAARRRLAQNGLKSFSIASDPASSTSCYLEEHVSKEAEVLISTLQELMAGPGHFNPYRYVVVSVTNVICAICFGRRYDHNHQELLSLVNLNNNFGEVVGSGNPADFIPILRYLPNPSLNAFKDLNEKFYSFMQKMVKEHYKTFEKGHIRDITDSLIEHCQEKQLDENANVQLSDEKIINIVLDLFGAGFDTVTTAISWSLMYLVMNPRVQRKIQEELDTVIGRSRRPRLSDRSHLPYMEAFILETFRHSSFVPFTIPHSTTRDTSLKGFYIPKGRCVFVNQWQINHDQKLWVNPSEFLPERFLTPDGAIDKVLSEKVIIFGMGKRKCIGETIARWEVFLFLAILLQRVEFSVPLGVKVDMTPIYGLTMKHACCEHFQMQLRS
Kind of data set: Inhibition of human recombinant CYP1A1 expressed in HEK293 cells at 10 uM using 7-ethoxyresorufin substrate preincubated for 30 mins followed by substrate addition and measured after 60 mins by fluorescence assay relative to control. The class given is cell-based. As to conditions: HEK293 cells expressing human recombinant CYP1A1, probe 7-ethoxyresorufin. The essentials:
(§2)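 HEK293 cells adapted to suspension and transiently transfected with pcDNA3.1 plasmids carrying the individual CYP; 100×10^3 cells per well in triplicate. […] Fluorogenic substrate is then added at 5 μM and fluorescence read for 60 min.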

For a further data set, the target named is CYP2C9 (Homo sapiens, UniProt P11712). Kind of data set: Inhibition of recombinant human CYP2C9 expressed in baker's yeast-derived microsomes (Sacchrosomes) at 10 uM using 3-cyano-7-ethoxycoumarin substrate by EROD assay relative to control. The class given is ADME. The following applies: probe 3-cyano-7-ethoxycoumarin. The essentials:
as §1

Data set [2] addresses T1, CYP1A1. Kind of data set: Inhibition of recombinant human CYP1A1 expressed in baker's yeast-derived microsomes (Sacchrosomes) at 10 uM using 7-ethoxyresorufin substrate by EROD assay relative to control. As to conditions: probe 7-ethoxyresorufin. The method, boiled down: (§3)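 Yeast microsomes carrying recombinant CYP (Sacchrosomes). Substrates per isoform are 7-ethoxyresorufin, 3-cyano-7-ethoxycoumarin, EOMCC or dibenzylfluorescein, read as endpoint fluorescence. Background from compound-only wells without enzyme is subtracted. Independent triplicate runs; α-naphthoflavone positive control.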

The target of a further data set is Cytochrome P450 3A4 (Homo sapiens, UniProt P08684). Kind of data set: Inhibition of human recombinant CYP3A4 expressed in HEK293 cells using dibenzylfluorescein substrate substrate preincubated for 30 mins followed by substrate addition and measured after 60 mins by fluorescence assay relative to control. The class given is ADME, cell-based. The method, boiled down:
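HEK293 cells adapted to suspension and transiently transfected with pcDNA3.1 plasmids carrying the individual CYP; 100×10^3 cells per well in triplicate. Fluorogenic substrate is then added at 5 μM and fluorescence read for 60 min.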

Another data set deals with Cytochrome P450 2C9 (Homo sapiens, UniProt P11712). Kind of data set: Inhibition of human recombinant CYP2C9 expressed in HEK293 cells using 3-cyano-7-ethoxycoumarin substrate substrate preincubated for 30 mins followed by substrate addition and measured after 60 mins by fluorescence assay relative to control. The class given is ADME, cell-based. The method, boiled down: as §2

The species named for a further data set is Homo sapiens. Kind of data set: Selectivity index, ratio of IC50 for inhibition of human recombinant CYP1B1 expressed in HEK293 cells by fluorescence assay to IC50 for inhibition of human recombinant CYP1A1 expressed in HEK293 cells by fluorescence assay. The class given is cell-based. The essentials: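 HEK293 suspension cells transiently transfected with pcDNA3.1/CYP1B1 or pcDNA3.1/CYP1A1, 100×10^3 cells per well in triplicate. Compound (1 nM to 30 μM) preincubated 30 min at 37 °C, 8% CO2. 7-Ethoxyresorufin then added at 5 μM, and resorufin fluorescence (EROD) read over 60 min. IC50 taken from concentration-response for each isoform; index = CYP1B1 IC50 / CYP1A1 IC50.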

In the next data set the target is Cytochrome P450 2D6 (Homo sapiens, UniProt P10635). Kind of data set: Inhibition of human recombinant CYP2D6 expressed in HEK293 cells using 7-ethoxy-methyloxy-3-cyanocoumarin substrate substrate preincubated for 30 mins followed by substrate addition and measured after 60 mins by fluorescence assay relative to control. The class given is ADME, cell-based. The method, boiled down:
as §2

The target of another data set is CYP2C19 (Homo sapiens, UniProt P33261). Kind of data set: Inhibition of recombinant human CYP2C19 expressed in baker's yeast-derived microsomes (Sacchrosomes) at 10 uM using 3-cyano-7-ethoxycoumarin substrate by EROD assay relative to control. The class given is ADME. As to conditions: probe 3-cyano-7-ethoxycoumarin. The method, boiled down: as §1
The next data set addresses Cytochrome P450 2C19 (Homo sapiens, UniProt P33261). Briefly: Inhibition of human recombinant CYP2C19 expressed in HEK293 cells using 3-cyano-7-ethoxycoumarin substrate substrate preincubated for 30 mins followed by substrate addition and measured after 60 mins by fluorescence assay relative to control. The class given is ADME, cell-based. The method, boiled down:
as §2

Another data set deals with T2, CYP1A2 (Homo sapiens, UniProt P05177).
T2 sequence (P05177 whole entry): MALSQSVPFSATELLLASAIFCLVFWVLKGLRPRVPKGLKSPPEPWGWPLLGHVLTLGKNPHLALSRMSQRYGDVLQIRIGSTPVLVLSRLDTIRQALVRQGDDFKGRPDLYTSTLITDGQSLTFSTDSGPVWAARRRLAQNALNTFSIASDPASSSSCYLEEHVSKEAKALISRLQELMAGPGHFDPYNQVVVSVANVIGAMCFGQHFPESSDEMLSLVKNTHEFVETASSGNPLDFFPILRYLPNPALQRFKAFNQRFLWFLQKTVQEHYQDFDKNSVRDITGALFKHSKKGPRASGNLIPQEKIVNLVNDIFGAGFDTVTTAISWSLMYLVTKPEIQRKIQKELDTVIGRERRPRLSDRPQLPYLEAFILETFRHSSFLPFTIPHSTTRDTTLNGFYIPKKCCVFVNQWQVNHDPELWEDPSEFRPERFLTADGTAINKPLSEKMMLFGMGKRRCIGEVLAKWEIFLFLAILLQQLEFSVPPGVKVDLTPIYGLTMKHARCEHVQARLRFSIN
Kind of data set: Inhibition of recombinant human CYP1A2 expressed in baker's yeast-derived microsomes (Sacchrosomes) at 10 uM using 3-cyano-7-ethoxycoumarin substrate by EROD assay relative to control. The class given is ADME. As to conditions: probe 3-cyano-7-ethoxycoumarin. The essentials:
as §3

The target in another data set is CYP2D6 (Homo sapiens, UniProt P10635). Kind of data set: Inhibition of recombinant human CYP2D6 expressed in baker's yeast-derived microsomes (Sacchrosomes) at 10 uM using 7-ethoxy-methyloxy-3-cyanocoumarin substrate by EROD assay relative to control. The class given is ADME. As to conditions: probe 7-ethoxy-methyloxy-3-cyanocoumarin. The essentials: as §1
Sequence of CYP2D6 (P10635 whole entry): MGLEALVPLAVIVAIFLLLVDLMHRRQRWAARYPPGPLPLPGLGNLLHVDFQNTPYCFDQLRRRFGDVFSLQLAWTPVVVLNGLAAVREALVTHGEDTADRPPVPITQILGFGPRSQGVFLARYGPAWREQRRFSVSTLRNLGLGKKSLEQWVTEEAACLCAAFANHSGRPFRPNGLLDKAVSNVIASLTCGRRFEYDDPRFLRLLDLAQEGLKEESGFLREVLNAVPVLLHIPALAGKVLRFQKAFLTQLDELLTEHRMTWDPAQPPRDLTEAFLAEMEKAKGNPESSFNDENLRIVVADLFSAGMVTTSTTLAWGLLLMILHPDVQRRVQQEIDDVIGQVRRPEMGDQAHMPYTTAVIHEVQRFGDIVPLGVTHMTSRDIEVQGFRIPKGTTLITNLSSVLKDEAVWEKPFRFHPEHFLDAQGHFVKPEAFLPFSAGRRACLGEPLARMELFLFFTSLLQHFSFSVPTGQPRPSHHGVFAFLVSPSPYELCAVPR

Sequence of Cytochrome P450 2D6 (P10635 whole entry): as above
Sequence of CYP2C9 (P11712 whole entry): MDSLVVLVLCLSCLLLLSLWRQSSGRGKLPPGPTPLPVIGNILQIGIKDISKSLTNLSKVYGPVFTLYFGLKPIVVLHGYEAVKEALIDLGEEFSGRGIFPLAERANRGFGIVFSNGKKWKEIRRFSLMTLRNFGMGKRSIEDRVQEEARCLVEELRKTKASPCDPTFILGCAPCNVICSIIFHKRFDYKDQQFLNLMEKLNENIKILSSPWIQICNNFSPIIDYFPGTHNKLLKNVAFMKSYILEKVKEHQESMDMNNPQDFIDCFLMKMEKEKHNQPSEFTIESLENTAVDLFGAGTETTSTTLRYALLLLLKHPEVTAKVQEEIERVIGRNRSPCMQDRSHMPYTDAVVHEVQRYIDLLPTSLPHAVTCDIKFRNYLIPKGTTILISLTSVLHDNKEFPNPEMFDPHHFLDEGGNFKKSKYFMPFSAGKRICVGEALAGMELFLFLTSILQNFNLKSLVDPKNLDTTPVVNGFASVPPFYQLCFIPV
Sequence of Cytochrome P450 2C9 (P11712 whole entry): as above
Sequence of Cytochrome P450 3A4 (P08684 whole entry): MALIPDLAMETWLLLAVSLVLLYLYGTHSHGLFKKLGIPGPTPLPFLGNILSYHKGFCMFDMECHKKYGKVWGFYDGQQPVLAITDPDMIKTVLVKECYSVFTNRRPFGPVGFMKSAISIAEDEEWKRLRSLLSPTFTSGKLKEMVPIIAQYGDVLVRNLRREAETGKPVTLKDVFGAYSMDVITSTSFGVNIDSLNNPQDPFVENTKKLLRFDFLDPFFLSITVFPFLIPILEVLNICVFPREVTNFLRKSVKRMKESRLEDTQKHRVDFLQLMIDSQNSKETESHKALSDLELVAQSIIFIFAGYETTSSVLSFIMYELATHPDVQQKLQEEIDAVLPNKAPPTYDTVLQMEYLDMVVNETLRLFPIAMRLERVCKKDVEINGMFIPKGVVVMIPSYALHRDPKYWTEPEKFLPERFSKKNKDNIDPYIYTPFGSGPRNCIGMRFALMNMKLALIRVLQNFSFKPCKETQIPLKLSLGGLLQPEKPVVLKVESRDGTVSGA
Sequence of CYP3A4 (P08684 whole entry, canonical isoform): as the sequence (P08684 whole entry) above
Sequence of CYP2C19 (P33261 whole entry): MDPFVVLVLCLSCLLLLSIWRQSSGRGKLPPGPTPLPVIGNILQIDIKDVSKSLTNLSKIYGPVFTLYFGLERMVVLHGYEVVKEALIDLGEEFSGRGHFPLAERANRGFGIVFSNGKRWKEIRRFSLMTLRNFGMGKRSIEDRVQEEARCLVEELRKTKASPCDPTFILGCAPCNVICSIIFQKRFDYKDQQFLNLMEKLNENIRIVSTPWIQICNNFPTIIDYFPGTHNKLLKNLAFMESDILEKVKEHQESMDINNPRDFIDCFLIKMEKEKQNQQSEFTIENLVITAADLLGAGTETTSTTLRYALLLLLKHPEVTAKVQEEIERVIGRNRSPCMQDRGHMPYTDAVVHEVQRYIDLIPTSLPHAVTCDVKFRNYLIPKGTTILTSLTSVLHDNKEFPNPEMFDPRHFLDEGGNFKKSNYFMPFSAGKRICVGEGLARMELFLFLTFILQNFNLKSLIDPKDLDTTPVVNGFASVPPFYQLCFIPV
Sequence of Cytochrome P450 2C19 (P33261 whole entry): as above

Regarding `COc1c2ccoc2c(OC)c2oc(=O)ccc12` [ISOPIMPINELLIN], the inhibition at 10 µM came to 0% on CYP3A4; 0% at CYP2C9; 71% at CYP1A1 [2]; 0% on CYP2C19; 62% on CYP1A2; 0% on CYP2D6. In addition, the inhibition at 1 h, 10 µM at CYP1A1 [1] came to 91%. The IC50 on Cytochrome P450 3A4, on Cytochrome P450 2C9, on Cytochrome P450 2D6 and on Cytochrome P450 2C19 was > 10 µM in each case. The Ratio IC50 in the data set listed under Homo sapiens is 319.
In the case of `COc1c2ccoc2cc2oc(=O)ccc12` [BERGAPTEN], the inhibition at 10 µM at CYP3A4 amounted to 3%; at CYP2C9 it was 4%; at CYP1A1 [2], 68%; at CYP2C19 it was 5%; at CYP1A2, 73%; at CYP2D6, 9%. Moreover, the inhibition at 1 h, 10 µM on CYP1A1 [1] was 91%. Moreover, the IC50 at Cytochrome P450 3A4, on Cytochrome P450 2C9, at Cytochrome P450 2D6 and on Cytochrome P450 2C19 was > 10 µM throughout. Moreover, the Ratio IC50 in the data set listed under Homo sapiens came out at 192.
